# According to ChEMBL document CHEMBL1125357, “Gonadotropin-releasing hormone antagonists with N omega-triazolylornithine, -lysine, or -p-aminophenylalanine residues at positions 5 and 6” (J Med Chem, 1992):
# Several values for one entry are separate records, joined by “and”; a condition that tells them apart may be missing. Identical values can stand only once. Starred links: 1 amine or outer side, 2 acyl side, 3 side chain; linkers in the order of their positions; H or OH if unused. Non-standard residues stand in square brackets, D forms with d. Residues, ends and D or L forms follow the SMILES beside them. *: point of attachment. Phe(4-NH(5-NH2triazol-3-yl)) = Nc1nc(Nc2ccc(C[C@H](N)C(=O)O)cc2)n[nH]1; dNva(5-oxo-5-(4-MeOPh)) = COc1ccc(C(=O)CC[C@@H](N)C(=O)O)cc1; X1 = Nc1nc(Nc2ccc(C[C@@H](N[*:1])C(=O)[*:2])cc2)n[nH]1; d(hArg(Et2)) = CCN=C(NCC)NCCCC[C@@H](N)C(=O)O; hArg(Et2) = CCN=C(NCC)NCCCC[C@H](N)C(=O)O; Triazol3yl(1,2,4-5-NH2) = Nc1nc(*)n[nH]1; dPhe(4-Cl) = N[C@H](Cc1ccc(Cl)cc1)C(=O)O; d2Nal = N[C@H](Cc1ccc2ccccc2c1)C(=O)O; Lys(iPr) = CC(C)NCCCC[C@H](N)C(=O)O; NMeY = CN[C@@H](Cc1ccc(O)cc1)C(=O)O; dCit = NC(=O)NCCC[C@@H](N)C(=O)O; d3Pal = N[C@H](Cc1cccnc1)C(=O)O; NMeL = CN[C@@H](CC(C)C)C(=O)O; Nicotinoyl = O=C(c1cccnc1)*; dOrn = NCCC[C@@H](N)C(=O)O; Orn = NCCC[C@H](N)C(=O)O
# How the values were obtained:
# Homo sapiens = organism: Homo sapiens; assay: In vitro antagonistic potency relative to Ac-delta-3-Pro1-(D)Fpa2-(D)Trp3,6]GnRH; type: functional
# In short: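 Cultured rat pituitary cells. Peptides were scored for inhibition of GnRH-mediated LH secretion, and potency is expressed relative to the standard antagonist [Ac-Δ3-Pro1,DFpa2,DTrp3,6]GnRH (= 1.0).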
# Rattus norvegicus [1] = organism: Rattus norvegicus; assay: The compound was tested in vitro for the histamine release; type: functional; conditions: read-out: ED50 (the source's name)
# Rattus norvegicus [2] = organism: Rattus norvegicus; assay: Antiovulatory activity measured in rat; type: functional; set-up: unit: ug/rat
# In short: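 Corbin–Beattie rat antiovulatory assay. Cycling female rats of 250-300 g were given a single sc injection of peptide at noon on proestrus. Vehicle was saline or 5% DMSO in saline (200 μL), or corn oil where flagged. Result is expressed as dose in μg/rat with the number of rats ovulating over the number treated.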
# [3] = Retention time of the compound; type: ADME
# In short: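 Peptide (0.5 mg/mL, 10 μL) was loaded in TEAP pH 7.0/CH3CN (76/24), acidified with H3PO4 where insoluble. Elution used a 30-48% CH3CN gradient over 30 min at 1.5 mL/min. Retention time is reported in minutes.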
SMILES,Potency (Homo sapiens),EC50 (Rattus norvegicus [1]) [µg/mL],AOA (Rattus norvegicus [2]),RT [3] [min]
CC(=O)N[C@H](Cc1ccc2ccccc2c1)C(=O)N[C@H](Cc1ccc(Cl)cc1)C(=O)N[C@H](Cc1cccnc1)C(=O)N[C@@H](CO)C(=O)N[C@@H](CCCCNc1n[nH]c(N)n1)C(=O)N[C@H](CCCCNc1n[nH]c(N)n1)C(=O)N[C@@H](CC(C)C)C(=O)N[C@@H](CCCCNC(C)C)C(=O)N1CCC[C@H]1C(=O)NCC(N)=O,0.12,66,1 and 2.5,
CC(=O)N[C@H](Cc1ccc2ccccc2c1)C(=O)N[C@H](Cc1ccc(Cl)cc1)C(=O)N[C@H](Cc1cccnc1)C(=O)N[C@@H](CO)C(=O)N[C@@H](CCCN=C(N)N)C(=O)N[C@H](Cc1cccnc1)C(=O)N[C@@H](CC(C)C)C(=O)N[C@@H](CCCN=C(N)N)C(=O)N1CCC[C@H]1C(=O)N[C@H](C)C(N)=O,0.91,2.9,0.5 and 1,
CC(=O)N[C@H](Cc1ccc2ccccc2c1)C(=O)N[C@H](Cc1ccc(Cl)cc1)C(=O)N[C@H](Cc1cccnc1)C(=O)N[C@@H](CO)C(=O)N[C@@H](Cc1ccc(O)cc1)C(=O)N[C@H](Cc1cccnc1)C(=O)N[C@@H](CC(C)C)C(=O)N[C@@H](CCCCNC(C)C)C(=O)N1CCC[C@H]1C(=O)N[C@H](C)C(N)=O [listing 1 of 2 here],,,,16.3
CC(=O)N[C@H](Cc1ccc2ccccc2c1)C(=O)N[C@H](Cc1ccc(Cl)cc1)C(=O)N[C@H](Cc1cccnc1)C(=O)N[C@@H](CO)C(=O)N[C@@H](Cc1ccc(O)cc1)C(=O)N[C@H](Cc1cccnc1)C(=O)N[C@@H](CC(C)C)C(=O)N[C@@H](CCCCNC(C)C)C(=O)N1CCC[C@H]1C(=O)N[C@H](C)C(N)=O [listing 2 of 2 here],1.3,34,1 and 2.5,
CC(=O)N[C@H](Cc1ccc2ccccc2c1)C(=O)N[C@H](Cc1ccc(Cl)cc1)C(=O)N[C@H](Cc1cccnc1)C(=O)N[C@@H](CO)C(=O)N[C@@H](CCCCNC(=O)c1cccnc1)C(=O)N[C@H](CCCCNC(=O)c1cccnc1)C(=O)N[C@@H](CC(C)C)C(=O)N[C@@H](CCCCNC(C)C)C(=O)N1CCC[C@H]1C(=O)N[C@H](C)C(N)=O (Ac-[d2Nal][dPhe(4-Cl)][d3Pal]SK(Nicotinoyl)[dK](Nicotinoyl)L[Lys(iPr)]P[dA]-NH2),0.66,> 300,1 and 1.5,
"CC(=O)N[C@H](Cc1ccc2ccccc2c1)C(=O)N[C@H](Cc1ccc(Cl)cc1)C(=O)N[C@H](Cc1cccnc1)C(=O)N[C@@H](CO)C(=O)N[C@@H](CCCCNc1n[nH]c(N)n1)C(=O)N[C@H](CCCCNc1n[nH]c(N)n1)C(=O)N[C@@H](CC(C)C)C(=O)N[C@@H](CCCCNC(C)C)C(=O)N1CCC[C@H]1C(=O)N[C@H](C)C(N)=O (Ac-[d2Nal][dPhe(4-Cl)][d3Pal]SK(Triazol3yl(1,2,4-5-NH2))[dK](Triazol3yl(1,2,4-5-NH2))L[Lys(iPr)]P[dA]-NH2)",0.23,139,2,
COc1ccc(C(=O)CC[C@@H](NC(=O)[C@H](CCCN=C(N)N)NC(=O)[C@H](CO)NC(=O)[C@@H](Cc2cccnc2)NC(=O)[C@@H](Cc2ccc(Cl)cc2)NC(=O)[C@@H](Cc2ccc3ccccc3c2)NC(C)=O)C(=O)N[C@@H](CC(C)C)C(=O)N[C@@H](CCCN=C(N)N)C(=O)N2CCC[C@H]2C(=O)N[C@H](C)C(N)=O)cc1 (Ac-[d2Nal][dPhe(4-Cl)][d3Pal]SR[dNva(5-oxo-5-(4-MeOPh))]LRP[dA]-NH2),1,1.8,0.5 and 1.5,
CCN=C(NCC)NCCCC[C@H](NC(=O)[C@H](CC(C)C)NC(=O)[C@@H](CCCCNC(=NCC)NCC)NC(=O)[C@H](Cc1ccc(O)cc1)NC(=O)[C@H](CO)NC(=O)[C@@H](Cc1cccnc1)NC(=O)[C@@H](Cc1ccc(Cl)cc1)NC(=O)[C@@H](Cc1ccc2ccccc2c1)NC(C)=O)C(=O)N1CCC[C@H]1C(=O)N[C@H](C)C(N)=O (Ac-[d2Nal][dPhe(4-Cl)][d3Pal]SY[d(hArg(Et2))]L[hArg(Et2)]P[dA]-NH2),2.17,11,2.5,
CC(=O)N[C@H](Cc1ccc2ccccc2c1)C(=O)N[C@H](Cc1ccc(Cl)cc1)C(=O)N[C@H](Cc1cccnc1)C(=O)N[C@@H](CO)C(=O)N[C@@H](Cc1ccc(O)cc1)C(=O)N[C@H](CCCNC(N)=O)C(=O)N[C@@H](CC(C)C)C(=O)N[C@@H](CCCN=C(N)N)C(=O)N1CCC[C@H]1C(=O)N[C@H](C)C(N)=O (Ac-[d2Nal][dPhe(4-Cl)][d3Pal]SY[dCit]LRP[dA]-NH2),1.56,2.1,1 and 2,
CC(=O)N[C@H](Cc1ccc2ccccc2c1)C(=O)N[C@H](Cc1ccc(Cl)cc1)C(=O)N[C@H](Cc1cccnc1)C(=O)N[C@@H](CO)C(=O)N(C)[C@@H](Cc1ccc(O)cc1)C(=O)N[C@H](CCCCNC(=O)c1cccnc1)C(=O)N[C@@H](CC(C)C)C(=O)N[C@@H](CCCCNC(C)C)C(=O)N1CCC[C@H]1C(=O)N[C@H](C)C(N)=O (Ac-[d2Nal][dPhe(4-Cl)][d3Pal]S[NMeY][dK](Nicotinoyl)L[Lys(iPr)]P[dA]-NH2),1.42,22,,
"CC(=O)N[C@H](Cc1ccc2ccccc2c1)C(=O)N[C@H](Cc1ccc(Cl)cc1)C(=O)N[C@H](Cc1cccnc1)C(=O)N[C@@H](CO)C(=O)N[C@@H](CCCNc1n[nH]c(N)n1)C(=O)N[C@H](CCCNc1n[nH]c(N)n1)C(=O)N[C@@H](CC(C)C)C(=O)N[C@@H](CCCCNC(C)C)C(=O)N1CCC[C@H]1C(=O)N[C@H](C)C(N)=O (Ac-[d2Nal][dPhe(4-Cl)][d3Pal]S[Orn](Triazol3yl(1,2,4-5-NH2))[dOrn](Triazol3yl(1,2,4-5-NH2))L[Lys(iPr)]P[dA]-NH2)",0.2,158,2,
CC(=O)N[C@H](Cc1ccc2ccccc2c1)C(=O)N[C@H](Cc1ccc(Cl)cc1)C(=O)N[C@H](Cc1cccnc1)C(=O)N[C@@H](CO)C(=O)N[C@@H](Cc1ccc(Nc2n[nH]c(N)n2)cc1)C(=O)N[C@H](Cc1ccc(Nc2n[nH]c(N)n2)cc1)C(=O)N[C@@H](CC(C)C)C(=O)N[C@@H](CCCCNC(C)C)C(=O)N1CCC[C@H]1C(=O)NCC(N)=O (Ac-[d2Nal][dPhe(4-Cl)][d3Pal]S[Phe(4-NH(5-NH2triazol-3-yl))][X1]L[Lys(iPr)]PG-NH2),1,28,1,
CC(=O)N[C@H](Cc1ccc2ccccc2c1)C(=O)N[C@H](Cc1ccc(Cl)cc1)C(=O)N[C@H](Cc1cccnc1)C(=O)N[C@@H](CO)C(=O)N[C@@H](Cc1ccc(Nc2n[nH]c(N)n2)cc1)C(=O)N[C@H](Cc1ccc(Nc2n[nH]c(N)n2)cc1)C(=O)N[C@@H](CC(C)C)C(=O)N[C@@H](CCCCNC(C)C)C(=O)N1CCC[C@H]1C(=O)N[C@H](C)C(N)=O (Ac-[d2Nal][dPhe(4-Cl)][d3Pal]S[Phe(4-NH(5-NH2triazol-3-yl))][X1]L[Lys(iPr)]P[dA]-NH2),1.3,224,0.5 and 1,
CC(=O)N[C@H](Cc1ccc2ccccc2c1)C(=O)N[C@H](Cc1ccc(Cl)cc1)C(=O)N[C@H](Cc1cccnc1)C(=O)N[C@@H](CO)C(=O)N[C@@H](Cc1ccc(Nc2n[nH]c(N)n2)cc1)C(=O)N[C@H](Cc1ccc(Nc2n[nH]c(N)n2)cc1)C(=O)N(C)[C@@H](CC(C)C)C(=O)N[C@@H](CCCCNC(C)C)C(=O)N1CCC[C@H]1C(=O)N[C@H](C)C(N)=O (Ac-[d2Nal][dPhe(4-Cl)][d3Pal]S[Phe(4-NH(5-NH2triazol-3-yl))][X1][NMeL][Lys(iPr)]P[dA]-NH2),1.6,34,0.5 and 1,
